According to the RNAGym collection of RNA variant scans (doi:10.1002/anie.201605470):

B1: Osa-1-4 twister ribozyme (parent)
chain: CCGCCUAACACUGCCAAUGCCGGUCCCAAGCCCGGAUAAAAGUGGAGGGGGCGG

Variants of: B1
Test: self-cleavage, relative activity (ratio to wild type); higher = more cleavage; co-transcriptional
Method in brief: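 A DNA template encoding a 54-nucleotide twister ribozyme from Oryza sativa was made so that each of the 48 positions downstream of the cleavage site carried 97 % wild-type base and 1 % of each other base. Transcription in vitro ran for 2 h at 37 °C, during which the ribozyme could cleave itself. Reverse transcription used a template-switching oligonucleotide, and the products were PCR-amplified and deep-sequenced. Each read was scored as cleaved or uncleaved by whether upstream sequence was present, and relative activity is the fraction cleaved normalised to wild type.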

Compared with A16U C15G, A16U C15U is lower in self-cleavage: 0.31 for the first, 0.18 for the second.

Compared with A16U C15A, A16G G45U is lower in self-cleavage: 0.35 for the first, 0.19 for the second.

First: A16G G45C
Second: A16G G45A
The self-cleavage of the first is lower: 0.08 for the first, 0.55 for the second.

First: A16U A40U
Second: A16U A40G
The self-cleavage of the first is higher: 0.55 for the first, 0.38 for the second.

Going from A16U A40C to A16C G44U, the self-cleavage rises from 0.07 to 0.94.

First: A16C G44A
Second: A16C G44C
The self-cleavage of the first is lower: 0.95 for the first, 0.97 for the second.

First: A16G A29G
Second: A16G A29U
The self-cleavage of the first is higher: 0.39 for the first, 0.27 for the second.

First: A16G A29C
Second: A16C G51A
The self-cleavage of the first is lower: 0.08 for the first, 0.53 for the second.

Going from A16C G51U to A16C G51C, the self-cleavage falls from 0.35 to 0.12.

Going from A16G G34A to A16G G34U, the self-cleavage falls from 0.84 to 0.82.

First: A16G G34C
Second: A16C C32A
The self-cleavage of the first is higher: 0.74 for the first, 0.07 for the second.

Going from A16C C32U to A16C C32G, the self-cleavage rises from 0.09 to 0.12.

First: A16C G22C
Second: A16C G22U
The self-cleavage of the first is lower: 0.07 for the first, 0.31 for the second.

Going from A16C G22A to A16G C31G, the self-cleavage falls from 0.76 to 0.16.

Going from A16G C31A to A16G C31U, the self-cleavage rises from 0.03 to 0.94.

Going from A16C G48C to A16C G48U, the self-cleavage falls from 0.07 to 0.06.

First: A16C G48A
Second: C15U U37C
The self-cleavage of the first is lower: 0.06 for the first, 0.36 for the second.

First: C15U U37G
Second: C15U U37A
The self-cleavage of the first is higher: 0.76 for the first, 0.62 for the second.

First: A16G C15G
Second: A16G C15A
The self-cleavage of the first is higher: 0.78 for the first, 0.61 for the second.

Going from A16G C15U to A16C G35U, the self-cleavage rises from 0.45 to 0.64.

First: A16C G35A
Second: A16C G35C
The self-cleavage of the first is higher: 0.61 for the first, 0.17 for the second.

First: A16G A40G
Second: A16G A40U
The self-cleavage of the first is lower: 0.77 for the first, 0.88 for the second.

Compared with A16G A40C, A16U A46G is lower in self-cleavage: 0.11 for the first, 0.05 for the second.

Compared with A16U A46C, A16U A46U is lower in self-cleavage: 0.07 for the first, 0.05 for the second.

First: A16G C27U
Second: A16G C27G
The self-cleavage of the first is higher: 0.37 for the first, 0.15 for the second.

Compared with A16G C27A, A16G G35U is higher in self-cleavage: 0.38 for the first, 0.93 for the second.

First: A16G G35A
Second: A16G G35C
The self-cleavage of the first is higher: 0.87 for the first, 0.8 for the second.

Going from A16C G19A to A16C G19U, the self-cleavage falls from 0.62 to 0.19.

Going from A16C G19C to A16G C21G, the self-cleavage falls from 0.13 to 0.12.

Compared with A16G C21A, A16G C21U is higher in self-cleavage: 0.8 for the first, 0.98 for the second.

Going from A16C C9U to A16C C9A, the self-cleavage falls from 0.77 to 0.5.

Compared with A16C C9G, A16C C26G is lower in self-cleavage: 0.51 for the first, 0.1 for the second.

Going from A16C C26U to A16C C26A, the self-cleavage falls from 0.76 to 0.03.

Going from A16G C52U to A16G C52G, the self-cleavage rises from 0.99 to 1.

Going from A16G C52A to A16C U24G, the self-cleavage falls from 0.97 to 0.04.

First: A16C U24A
Second: A16C U24C
The self-cleavage of the first is lower: 0.11 for the first, 0.17 for the second.

Going from A16C C27G to A16C C27U, the self-cleavage rises from 0.06 to 0.1.

First: A16C C27A
Second: A16G G50C
The self-cleavage of the first is lower: 0.13 for the first, 0.95 for the second.

Compared with A16G G50A, A16G G50U is higher in self-cleavage: 0.77 for the first, 1.02 for the second.

Compared with A16G G44A, A16G G44U is lower in self-cleavage: 0.96 for the first, 0.95 for the second.

Compared with A16G G44C, A16G C20A is lower in self-cleavage: 0.96 for the first, 0.86 for the second.

Compared with A16G C20U, A16G C20G is lower in self-cleavage: 0.99 for the first, 0.19 for the second.

First: A16C G50C
Second: A16C G50A
The self-cleavage of the first is higher: 0.82 for the first, 0.71 for the second.

First: A16C G50U
Second: A16U A36U
The self-cleavage of the first is lower: 0.97 for the first, 1.01 for the second.

Going from A16U A36G to A16U A36C, the self-cleavage falls from 0.97 to 0.6.

Compared with A16U A17C, A16U A17U is higher in self-cleavage: 0.94 for the first, 1.01 for the second.

Compared with A16U A17G, A16C U18G is lower in self-cleavage: 0.96 for the first, 0.85 for the second.

Going from A16C U18C to A16C U18A, the self-cleavage rises from 0.91 to 0.92.

Compared with A16C U43G, A16C U43C is higher in self-cleavage: 0.16 for the first, 0.33 for the second.

Going from A16C U43A to A16G A41C, the self-cleavage rises from 0.7 to 0.99.

Going from A16G A41U to A16G A41G, the self-cleavage falls from 1.05 to 0.74.

First: A16C A29C
Second: A16C A29U
The self-cleavage of the first is lower: 0.05 for the first, 0.07 for the second.

Going from A16C A29G to A16C A7U, the self-cleavage rises from 0.11 to 0.15.

First: A16C A7C
Second: A16C A7G
The self-cleavage of the first is lower: 0.07 for the first, 0.17 for the second.

Compared with A16C A40G, A16C A40C is lower in self-cleavage: 0.54 for the first, 0.07 for the second.

Compared with A16C A40U, A16U A41G is lower in self-cleavage: 0.52 for the first, 0.36 for the second.

Compared with A16U A41C, A16U A41U is higher in self-cleavage: 0.93 for the first, 0.97 for the second.

First: A16C A39U
Second: A16C A39C
The self-cleavage of the first is higher: 0.95 for the first, 0.89 for the second.

First: A16C A39G
Second: A16G G51U
The self-cleavage of the first is higher: 0.95 for the first, 0.46 for the second.

Compared with A16G G51A, A16G G51C is lower in self-cleavage: 0.82 for the first, 0.22 for the second.

First: A16U
Second: A16G
The self-cleavage of the first is lower: 0.97 for the first, 1.01 for the second.

Going from A16C to A16U C14G, the self-cleavage falls from 0.97 to 0.11.

First: A16U C14U
Second: A16U C14A
The self-cleavage of the first is higher: 0.3 for the first, 0.05 for the second.

Compared with A16G G49A, A16G G49C is lower in self-cleavage: 0.27 for the first, 0.08 for the second.

First: A16G G49U
Second: C15U U24C
The self-cleavage of the first is higher: 0.3 for the first, 0.04 for the second.

Going from C15U U24A to C15U U24G, the self-cleavage falls from 0.04 to 0.03.

Going from A16G U43C to A16G U43G, the self-cleavage rises from 0.53 to 0.62.

First: A16G U43A
Second: A16U C9U
The self-cleavage of the first is higher: 0.89 for the first, 0.62 for the second.

Compared with A16U C9G, A16U C9A is lower in self-cleavage: 0.91 for the first, 0.42 for the second.

Compared with A16G C11G, A16G C11U is higher in self-cleavage: 0.65 for the first, 0.95 for the second.

First: A16G C11A
Second: A16U A39G
The self-cleavage of the first is higher: 0.85 for the first, 0.4 for the second.

Going from A16U A39U to A16U A39C, the self-cleavage rises from 0.87 to 0.93.

Compared with A16G C26A, A16G C26G is higher in self-cleavage: 0.08 for the first, 0.13 for the second.

Going from A16G C26U to A16C A46C, the self-cleavage falls from 0.93 to 0.06.

Going from A16C A46G to A16C A46U, the self-cleavage rises from 0.06 to 0.07.

Compared with A16C A17U, A16C A17C is lower in self-cleavage: 0.98 for the first, 0.87 for the second.

First: A16C A17G
Second: C15U U43A
The self-cleavage of the first is higher: 0.9 for the first, 0.16 for the second.

First: C15U U43C
Second: C15U U43G
The self-cleavage of the first is lower: 0.09 for the first, 0.12 for the second.

Going from A16G G22C to A16G G22U, the self-cleavage rises from 0.19 to 0.82.

Going from A16G G22A to A16C C25G, the self-cleavage falls from 1 to 0.1.

First: A16C C25U
Second: A16C C25A
The self-cleavage of the first is higher: 0.72 for the first, 0.08 for the second.

A16C A38C and A16C A38U are the same in self-cleavage: 1.01 for the first, 1.01 for the second.

Going from A16C A38G to A16C C15A, the self-cleavage falls from 0.96 to 0.39.

With A16C C15G the self-cleavage was 0.54.
